Numbered stars: 1 amine (or outer) side, 2 acyl side, 3 side chain; on linkers, the order of the positions; unused ones are H or OH. Bridge positions count the residues as written; N and C are the ends. Square brackets hold non-standard residues; d marks the D form. Peptide text beside a SMILES is read from it. * marks the point of attachment. pTerphenylCO(4''-OnC5H11) = CCCCCOc1ccc(-c2ccc(-c3ccc(C(=O)*)cc3)cc2)cc1; Orn(4R-OH,5R-OH) = O=C([C@H](C[C@@H](O)[C@@H](O)N[*:3])N[*:1])[*:2]; hTyr(3S-OH,4S-OH) = N[C@H](C(=O)O)[C@H](O)[C@@H](O)c1ccc(O)cc1; Pro(3S-OH,4S-Me) = C[C@H]1CN[C@H](C(=O)O)[C@H]1O; Hyp = O=C(O)[C@@H]1C[C@@H](O)CN1
What was measured:
[1] = Drug level healthy human alveolar macrophage at 200 mg, iv on day 1 as 200 mins infusion followed by maintenance dose of 100 mg every 24 hrs on days 2 and 3 as 100 mins infusions after 8 hrs of last dose; type: ADME, organism-based; conditions: alveolar macrophages, read-out: Drug uptake
In short: (§1)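 Single bronchoscopy with BAL in healthy adults (5 per time point) after the third co-dose, following 6 h fasting and lidocaine anaesthesia. BAL centrifuged at 400 × g, 4°C, 10 min. Cell pellet lysed in 0.9% NaCl/methanol (1:1). Both drugs measured by HPLC-MS/MS against saline surrogate-matrix standards. AM concentration calculated from manual cell counts and a mean AM volume of 2.42 μl/10^6 cells. Total drug reported.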

[2] = Drug level healthy human alveolar macrophage at 200 mg, iv on day 1 as 200 mins infusion followed by maintenance dose of 100 mg every 24 hrs on days 2 and 3 as 100 mins infusions after 12 hrs of last dose; type: ADME, organism-based; conditions: alveolar macrophages, read-out: Drug uptake; in short: as §1
[3] = Drug level healthy human plasma at 200 mg, iv on day 1 as 200 mins infusion followed by maintenance dose of 100 mg every 24 hrs on days 2 and 3 as 100 mins infusions after 8 hrs of last dose; type: ADME, organism-based; conditions: read-out: Drug uptake
[4] = tested on: Homo sapiens; experiment: Total body clearance in healthy human at 200 mg, iv on day 1 as 200 mins infusion followed by maintenance dose of 100 mg every 24 hrs on days 2 and 3 as 100 mins infusions; type: ADME, organism-based; conditions: in vivo
In short: (§2)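 Duplicate blood draws at 0 h, 100 min (end of infusion), and 2, 4, 8, 12, 24 h after the day-3 dose start. Plasma measured by HPLC-MS/MS (range 50.0–20,000 ng/ml). Noncompartmental analysis, per participant; AUC0-τ by linear-log trapezoidal rule, τ = 24 h.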

[5] = Drug level healthy human epithelial lining fluid at 200 mg, iv on day 1 as 200 mins infusion followed by maintenance dose of 100 mg every 24 hrs on days 2 and 3 as 100 mins infusions after 24 hrs of last dose; type: ADME, organism-based; conditions: read-out: Drug uptake
In short: (§3)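 Single bronchoscopy with BAL in healthy adults (5 per time point) after the third co-dose, following 6 h fasting. Supernatant (400 × g, 4°C, 10 min) mixed 1:1 with methanol. Both drugs measured by HPLC-MS/MS with saline surrogate-matrix calibrators. ELF volume estimated by urea dilution, with urea in BAL and simultaneous serum measured colorimetrically. Total drug reported.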

[6] = Drug level healthy human plasma at 200 mg, iv on day 1 as 200 mins infusion followed by maintenance dose of 100 mg every 24 hrs on days 2 and 3 as 100 mins infusions after 24 hrs of last dose; type: ADME, organism-based; conditions: read-out: Drug uptake
[7] = Drug level healthy human alveolar macrophage at 200 mg, iv on day 1 as 200 mins infusion followed by maintenance dose of 100 mg every 24 hrs on days 2 and 3 as 100 mins infusions after 24 hrs of last dose; type: ADME, organism-based; conditions: alveolar macrophages, read-out: Drug uptake; in short: as §1
[8] = Drug level healthy human epithelial lining fluid at 200 mg, iv on day 1 as 200 mins infusion followed by maintenance dose of 100 mg every 24 hrs on days 2 and 3 as 100 mins infusions after 4 hrs of last dose; type: ADME, organism-based; conditions: read-out: Drug uptake; in short: as §3
[9] = Drug level healthy human epithelial lining fluid at 200 mg, iv on day 1 as 200 mins infusion followed by maintenance dose of 100 mg every 24 hrs on days 2 and 3 as 100 mins infusions after 8 hrs of last dose; type: ADME, organism-based; conditions: read-out: Drug uptake; in short: as §3
[10] = Elimination half life in healthy human at 200 mg, iv on day 1 as 200 mins infusion followed by maintenance dose of 100 mg every 24 hrs on days 2 and 3 as 100 mins infusions; type: ADME, organism-based; conditions: in vivo, read-out: beta t1/2 (converted)
[11] = Cmax in healthy human at 200 mg, iv on day 1 as 200 mins infusion followed by maintenance dose of 100 mg every 24 hrs on days 2 and 3 as 100 mins infusions; type: ADME, organism-based; design: dose 200 mg, route intravenous; conditions: in vivo; in short: as §2
[12] = tested on: Homo sapiens; experiment: AUC (0 to t) in healthy human at 200 mg, iv on day 1 as 200 mins infusion followed by maintenance dose of 100 mg every 24 hrs on days 2 and 3 as 100 mins infusions; type: ADME, organism-based, Plasma; conditions: in vivo; in short: as §2
[13] = Drug level healthy human alveolar macrophage at 200 mg, iv on day 1 as 200 mins infusion followed by maintenance dose of 100 mg every 24 hrs on days 2 and 3 as 100 mins infusions after 4 hrs of last dose; type: ADME, organism-based; conditions: alveolar macrophages, read-out: Drug uptake; in short: as §1
[14] = Drug level healthy human plasma at 200 mg, iv on day 1 as 200 mins infusion followed by maintenance dose of 100 mg every 24 hrs on days 2 and 3 as 100 mins infusions after 4 hrs of last dose; type: ADME, organism-based; conditions: read-out: Drug uptake
[15] = Drug level healthy human plasma at 200 mg, iv on day 1 as 200 mins infusion followed by maintenance dose of 100 mg every 24 hrs on days 2 and 3 as 100 mins infusions after 12 hrs of last dose; type: ADME, organism-based; conditions: read-out: Drug uptake
[16] = Drug level healthy human epithelial lining fluid at 200 mg, iv on day 1 as 200 mins infusion followed by maintenance dose of 100 mg every 24 hrs on days 2 and 3 as 100 mins infusions after 12 hrs of last dose; type: ADME, organism-based; conditions: read-out: Drug uptake; in short: as §3
[17] = Tmax in healthy human at 200 mg, iv on day 1 as 200 mins infusion followed by maintenance dose of 100 mg every 24 hrs on days 2 and 3 as 100 mins infusions; type: ADME, organism-based; conditions: in vivo; in short: as §2
[18] = Volume of distribution at steady state in healthy human at 200 mg, iv on day 1 as 200 mins infusion followed by maintenance dose of 100 mg every 24 hrs on days 2 and 3 as 100 mins infusions; type: ADME, organism-based; conditions: in vivo, read-out: Vdss; in short: as §2
[19] = Drug level in healthy human epithelial lining fluid at 6 mg/kg, iv for every 12 hrs on day 1 as 120 mins infusions followed by maintenance dose of 4 mg/kg every 12 hrs on day 2 and single 4 mg/kg dose on day 3 as 100 mins infusions after 12 hrs of last dose; type: ADME, organism-based; conditions: read-out: Drug uptake; in short: as §3
[20] = Tmax in healthy human at 6 mg/kg, iv for every 12 hrs on day 1 as 120 mins infusions followed by maintenance dose of 4 mg/kg every 12 hrs on day 2 and single 4 mg/kg dose on day 3 as 100 mins infusions; type: ADME, organism-based; conditions: in vivo
In short: (§4)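 Dose by actual body weight, rounded to nearest mg. Duplicate plasma samples at 0 h, 100 min, and 2, 4, 8, 12, 24 h after the day-3 dose start. HPLC-MS/MS (range 10.0–5,000 ng/ml). Noncompartmental analysis per participant; AUC0-τ by linear-log trapezoidal rule, τ = 12 h.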

[21] = Drug level healthy human plasma at 6 mg/kg, iv for every 12 hrs on day 1 as 120 mins infusions followed by maintenance dose of 4 mg/kg every 12 hrs on day 2 and single 4 mg/kg dose on day 3 as 100 mins infusions after 4 hrs of last dose; type: ADME, organism-based; conditions: read-out: Drug uptake
[22] = Elimination half life in healthy human at 6 mg/kg, iv for every 12 hrs on day 1 as 120 mins infusions followed by maintenance dose of 4 mg/kg every 12 hrs on day 2 and single 4 mg/kg dose on day 3 as 100 mins infusions; type: ADME, organism-based; conditions: in vivo, read-out: beta t1/2 (converted)
[23] = Cmax in healthy human at 6 mg/kg, iv for every 12 hrs on day 1 as 120 mins infusions followed by maintenance dose of 4 mg/kg every 12 hrs on day 2 and single 4 mg/kg dose on day 3 as 100 mins infusions; type: ADME, organism-based; design: dose 6 mg/kg, route intravenous; conditions: in vivo; in short: as §4
[24] = Drug level in healthy human epithelial lining fluid at 6 mg/kg, iv for every 12 hrs on day 1 as 120 mins infusions followed by maintenance dose of 4 mg/kg every 12 hrs on day 2 and single 4 mg/kg dose on day 3 as 100 mins infusions after 4 hrs of last dose; type: ADME, organism-based; conditions: read-out: Drug uptake; in short: as §3
[25] = Volume of distribution at steady state in healthy human at 6 mg/kg, iv for every 12 hrs on day 1 as 120 mins infusions followed by maintenance dose of 4 mg/kg every 12 hrs on day 2 and single 4 mg/kg dose on day 3 as 100 mins infusions; type: ADME, organism-based; conditions: in vivo, read-out: Vdss; in short: as §4
[26] = Drug level healthy human plasma at 6 mg/kg, iv for every 12 hrs on day 1 as 120 mins infusions followed by maintenance dose of 4 mg/kg every 12 hrs on day 2 and single 4 mg/kg dose on day 3 as 100 mins infusions after 12 hrs of last dose; type: ADME, organism-based; conditions: read-out: Drug uptake
[27] = Drug level in healthy human epithelial lining fluid at 6 mg/kg, iv for every 12 hrs on day 1 as 120 mins infusions followed by maintenance dose of 4 mg/kg every 12 hrs on day 2 and single 4 mg/kg dose on day 3 as 100 mins infusions after 8 hrs of last dose; type: ADME, organism-based; conditions: read-out: Drug uptake; in short: as §3
[28] = Drug level healthy human plasma at 6 mg/kg, iv for every 12 hrs on day 1 as 120 mins infusions followed by maintenance dose of 4 mg/kg every 12 hrs on day 2 and single 4 mg/kg dose on day 3 as 100 mins infusions after 8 hrs of last dose; type: ADME, organism-based; conditions: read-out: Drug uptake
[29] = Drug level in healthy human alveolar macrophage at 6 mg/kg, iv for every 12 hrs on day 1 as 120 mins infusions followed by maintenance dose of 4 mg/kg every 12 hrs on day 2 and single 4 mg/kg dose on day 3 as 100 mins infusions after 12 hrs of last dose; type: ADME, organism-based; conditions: alveolar macrophages, read-out: Drug uptake; in short: as §1
[30] = Drug level in healthy human alveolar macrophage at 6 mg/kg, iv for every 12 hrs on day 1 as 120 mins infusions followed by maintenance dose of 4 mg/kg every 12 hrs on day 2 and single 4 mg/kg dose on day 3 as 100 mins infusions after 8 hrs of last dose; type: ADME, organism-based; conditions: alveolar macrophages, read-out: Drug uptake; in short: as §1
[31] = AUC (0 to t) in healthy human at 6 mg/kg, iv for every 12 hrs on day 1 as 120 mins infusions followed by maintenance dose of 4 mg/kg every 12 hrs on day 2 and single 4 mg/kg dose on day 3 as 100 mins infusions; type: ADME, organism-based; conditions: plasma; in short: as §4
[32] = Drug level in healthy human alveolar macrophage at 6 mg/kg, iv for every 12 hrs on day 1 as 120 mins infusions followed by maintenance dose of 4 mg/kg every 12 hrs on day 2 and single 4 mg/kg dose on day 3 as 100 mins infusions after 4 hrs of last dose; type: ADME, organism-based; conditions: alveolar macrophages, read-out: Drug uptake; in short: as §1

CCCCCOc1ccc(-c2ccc(-c3ccc(C(=O)N[C@H]4C[C@@H](O)[C@@H](O)NC(=O)[C@@H]5[C@@H](O)[C@@H](C)CN5C(=O)[C@H]([C@@H](C)O)NC(=O)[C@H]([C@H](O)[C@@H](O)c5ccc(O)cc5)NC(=O)[C@@H]5C[C@@H](O)CN5C(=O)[C@H]([C@@H](C)O)NC4=O)cc3)cc2)cc1 [ANIDULAFUNGIN] ({pTerphenylCO(4''-OnC5H11)}-[Orn(4R-OH,5R-OH)]T[Hyp][hTyr(3S-OH,4S-OH)]T[Pro(3S-OH,4S-Me)]; lactam 1-C)
concentration at 8 h [1]: 37900 ng/mL
concentration at 12 h [2]: 42700 ng/mL
concentration at 8 h [3]: 5100 ng/mL
clearance [4]: 17.1 mL/min
concentration at 24 h [5]: 1100 ng/mL
concentration at 24 h [6]: 3000 ng/mL
concentration at 24 h [7]: 103000 ng/mL
concentration at 4 h [8]: 900 ng/mL
concentration at 8 h [9]: 800 ng/mL
half-life [10]: 20.8 h
Cmax [11]: 6600 ng/mL
AUC [12]: 101000 ng·h/mL
concentration at 4 h [13]: 44600 ng/mL
concentration at 4 h [14]: 6000 ng/mL
concentration at 12 h [15]: 4400 ng/mL
concentration at 12 h [16]: 800 ng/mL
Tmax [17]: 1.9 h
Vd [18]: 30.8 L

C[C@@H](c1ncncc1F)[C@](O)(Cn1cncn1)c1ccc(F)cc1F [VORICONAZOLE]
concentration at 12 h [19]: 17200 ng/mL
Tmax [20]: 1.8 h
concentration at 4 h [21]: 5300 ng/mL
half-life [22]: 6.9 h
Cmax [23]: 5300 ng/mL
concentration at 4 h [24]: 48300 ng/mL
Vd [25]: 110 L
concentration at 12 h [26]: 2200 ng/mL
concentration at 8 h [27]: 10100 ng/mL
concentration at 8 h [28]: 1700 ng/mL
concentration at 12 h [29]: 14400 ng/mL
concentration at 8 h [30]: 10300 ng/mL
AUC(0-t) [31]: 39500 ng·h/mL
concentration at 4 h [32]: 20600 ng/mL

From ChEMBL document CHEMBL1649284 (Antimicrob Agents Chemother, 2009)
